Laboratory results: article PMC11040122 (Heliyon, 2024)

Key:
SlSCP-2 = details: read-out: IC50 values reported for natural compounds; cited from earlier work
Sf9 cells = test: In vitro toxicity / cell growth inhibition rate; format: cell-based, Spodoptera frugiperda; details: MTT assay, 72 h of treatment
Outline: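 Sf9 cells (2 × 10^4 cells/mL) in Grace's medium with 10 % FBS, exposed in triplicate to test compound (0.5–100 μM, from DMSO stocks); DMSO negative control. Incubated at 30 °C, humidified, no CO2, for 3–5 days until control wells near confluent. MTT (5 mg/mL) added for 4 h at 30 °C, formazan dissolved in DMSO, A570 read. IR = (1 − At/Ac) × 100; mean ± SD.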

CCCCCCCC/C=C\CCCCCCCC(=O)O [oleic acid]
IC50 (SlSCP-2): 24.4 µM

CC(C)CCC[C@@H](C)[C@H]1CC[C@H]2[C@@H]3CC=C4C[C@@H](O)CC[C@]4(C)[C@H]3CC[C@]12C [cholesterol]
IC50 (SlSCP-2): 50.1 µM

CCCCCCCCCCCCCCCC(=O)O [palmitic acid]
IC50 (SlSCP-2): 59.1 µM

CCCCCCCCCCCCCCCCCC(=O)O [stearic acid]
IC50 (SlSCP-2): 39.8 µM

COc1c(O)cc2oc3cc(O)c(CC=C(C)C)c(O)c3c(=O)c2c1CC=C(C)C [Alpha-mangostin]
%IR At 100 μM (percent inhibition of cell growth rate) (Sf9 cells): 52.18%

CCCCC/C=C\C/C=C\C/C=C\C/C=C\CCCC(=O)O [arachidonate]
IC50 (SlSCP-2): 18.1 µM
